From ChEMBL document CHEMBL1146073, “A pyridazine series of alpha2/alpha3 subtype selective GABA A agonists for the treatment of anxiety” (J Med Chem, 2006)
Each block holds one molecule with its values, some of them ahead of it. Calls of active or inactive are those of the source. No cut-off for these calls is given here.

Assays:
[1] = target: T1, GABA-A receptor; anion channel (Rattus norvegicus) (UniProt O09028+P15431+P18506+P18508+P19969+P20236+P23574+P23576+P28471+P28473+P30191+P62813+P63079+P63138+Q91ZM7+Q9ES14); experiment: Receptor occupancy in vivo by displacement of [3H]Ro-151788 binding from GABA-A receptor in rat at 0.1 mg/kg, po; type: functional, organism-based; parameters: dose 0.1 mg/kg
Outline: (§1)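 Rat in vivo occupancy measured by [3H]Ro 15-1788 binding after oral dosing. Rats taken as a subgroup after the plus-maze trial, i.e. 30 min post-dose or later. ED50 derived from dose-dependent occupancy. Mean ± SEM, n = 5-10/group.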

[2] = target: T1, GABA-A receptor; anion channel (Rattus norvegicus); experiment: Receptor occupancy in vivo by displacement of [3H]Ro-151788 binding from GABA-A receptor in rat at 0.3 mg/kg, po; type: functional, organism-based; parameters: dose 0.3 mg/kg; outline: as §1
Rattus norvegicus [3] = experiment: Anxiolytic activity in rat plus-maze assay at 0.3 mg/kg, po; type: functional, organism-based; parameters: dose 0.3 mg/kg
Outline: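 Rats given vehicle (0.5% methyl cellulose) or compound orally; chlordiazepoxide 5 mg/kg ip as positive control. Placed on elevated plus maze 30 min after dosing; time on open arms recorded as anxiety index. Significance versus vehicle at p < 0.05; mean ± SEM, n = 16-18/group.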

Rattus norvegicus [4] = experiment: Anxiolytic activity in rat plus-maze assay at 1 mg/kg, po

Activity [1]: 57%
Structure (SMILES): Fc1cnc(-c2cc(-c3ccc(F)c(-c4ncccc4F)c3)cnn2)c(F)c1

Activity [2]: 56%
Structure (SMILES): Fc1cnc(-c2cc(-c3cnnc(-c4c(F)cncc4F)c3)ccc2F)c(F)c1
Activity (Rattus norvegicus [3]): Active

Structure (SMILES): Fc1cnc(-c2cc(-c3ccc(F)c(-c4ncc(F)cc4F)c3)cnn2)c(F)c1
Activity (Rattus norvegicus [4]): Active
